Measured values reported in ChEMBL document CHEMBL1130253 (J Med Chem, 1997).

Legend:
CCRF-CEM = experiment: Concentration required to inhibit against HIV strain IIIB in CEM cell; format: functional; details: Homo sapiens, read-out: ED50 (the source's name)
[1] = Minimum cellular toxicity against the HIV strain IIIB in CEM cells was determined; format: cell-based, CCRF-CEM; details: human, read-out: TD50 (the source's name)
[2] = target: Human immunodeficiency virus type 1 protease (Human immunodeficiency virus 1, UniProt Q72874); experiment: Inhibitory activity against HIV-1 protease
[3] = The maximum time for retention (25 mg/kg) administered orally in marmoset; format: ADME, organism-based; details: callithrix, in vivo, po
Procedure, shortened: (§1)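 Plasma pharmacokinetics in male Sprague-Dawley rats (n = 3), beagle dogs (1 male, 1 female), female cynomolgus monkeys (2) and marmosets (1 male, 1 female). Single iv (12.5-25 mg/kg) or oral (25-50 mg/kg) dose. Vehicle was 5% dextrose for rat, dog and monkey, and propylene glycol:water (50:50) for marmoset. Venous blood was drawn predose and up to 48 h. Plasma was stored at -20 °C, extracted and assayed by HPLC-UV. Values are means.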

[4] = The maximum plasma concentration (400 mg/kg) administered orally in human; format: ADME, organism-based; parameters: route oral; details: po
Procedure, shortened: (§2)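 Healthy human volunteers given single oral doses of 100–800 mg with food. Plasma PK parameters reported as mean ± SD of four subjects per dose. Tmax reported as median.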

[5] = Elimination rate constant of the compound(100 mg) administered orally in human; details: in vivo, po, read-out: T1/2 el (converted)
[6] = The maximum time for retention (200 mg) administered orally in human; details: in vivo, po
[7] = The maximum plasma concentration (25 mg/kg) administered intravenously in rat; format: ADME, organism-based; parameters: dose 25 mg/kg, route intravenous; details: iv
Procedure, shortened: (§3)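 Male Sprague-Dawley rats (n = 3), beagle dogs (1M/1F), female cynomolgus monkeys and marmosets (1M/1F). Dosed 12.5–25 mg/kg iv or 25–50 mg/kg oral in 5% dextrose, or propylene glycol:water 50:50 for marmosets. Fasted groups fasted overnight. Venous blood sampled predose to 48 h. Plasma stored at -20 °C, extracted and assayed by HPLC-UV. Mean (SD) reported for rats.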

[8] = The maximum time for retention (50 mg/kg) administered orally in fasted rat; format: ADME, organism-based; details: in vivo, po
Procedure, shortened: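 Male Sprague-Dawley rats (n = 3) were fasted overnight, then given a single oral dose (25-50 mg/kg range) in 5% dextrose. Jugular, femoral or cephalic blood was sampled predose and up to 48 h. Plasma was separated at once, held at -20 °C, extracted and quantified by HPLC with UV detection. Values are the mean of three rats.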

[9] = Elimination rate constant of the compound(200 mg/kg) administered orally in human; format: ADME, organism-based; details: in vivo, po, read-out: T1/2 el (converted); procedure, shortened: as §2
[10] = The maximum time for retention (12.5 mg/kg) administered intravenously in marmoset; format: ADME, organism-based; details: callithrix, in vivo, iv; procedure, shortened: as §3
[11] = The area under curve (12.5 mg/kg) administered intravenously in marmoset; format: ADME, organism-based; details: callithrix, in vivo, iv; procedure, shortened: as §3
[12] = The area under curve (25 mg/kg) administered intravenously in rat; format: ADME, organism-based; details: in vivo, iv; procedure, shortened: as §3
[13] = Oral bioavailability (25 mg/kg) in marmoset; format: ADME, organism-based; details: primates, in vivo; procedure, shortened: as §3
Homo sapiens [14] = experiment: The area under curve (800 mg/kg) administered orally in humans; format: ADME, organism-based; details: in vivo, po; procedure, shortened: as §2
[15] = The maximum time for retention (30 mg/kg) administered orally in dog; format: ADME, organism-based, Canis lupus familiaris; details: in vivo, po; procedure, shortened: as §1
[16] = The maximum plasma concentration (200 mg/kg) administered orally in human; format: ADME, organism-based; parameters: route oral; details: po; procedure, shortened: as §2
[17] = The area under curve (25 mg/kg) administered orally in marmoset; format: ADME, organism-based; details: callithrix, in vivo, po; procedure, shortened: as §3
[18] = Elimination rate constant of the compound(12.5 mg/kg) administered intravenously in rmonkey; format: ADME, organism-based; details: simiiformes, in vivo, iv, read-out: T1/2 el (converted); procedure, shortened: as §3
[19] = The maximum plasma concentration (25 mg/kg) administered orally in marmoset; format: ADME, organism-based; parameters: dose 25 mg/kg, route oral; details: callithrix, po; procedure, shortened: as §3
[20] = Elimination rate constant of the compound(50 mg/kg) administered orally in fasted rat; format: ADME, organism-based; details: in vivo, po, read-out: T1/2 el (converted); procedure, shortened: as §3
Homo sapiens [21] = experiment: The maximum plasma concentration (800 mg/kg) administered orally in human; format: ADME, organism-based; parameters: route oral; details: in vivo, po; procedure, shortened: as §2
[22] = The maximum time for retention (12.5 mg/kg) administered intravenously in monkey; format: ADME, organism-based; details: simiiformes, in vivo, iv; procedure, shortened: as §3
[23] = The maximum plasma concentration (12.5 mg/kg) administered intravenously in marmoset; format: ADME, organism-based; parameters: dose 12.5 mg/kg, route intravenous; details: callithrix, iv; procedure, shortened: as §3
[24] = The maximum time for retention (15 mg/kg) administered intravenously in dog; format: ADME, organism-based, Canis lupus familiaris; details: in vivo, iv; procedure, shortened: as §3
[25] = Elimination rate constant of the compound(800 mg/kg) administered orally in human; format: ADME, organism-based; details: in vivo, po; procedure, shortened: as §2
[26] = The area under curve (400 mg/kg) administered orally in humans; format: ADME, organism-based; details: human, in vivo, po; procedure, shortened: as §2
[27] = Elimination rate constant of the compound(12.5 mg/kg) administered intravenously in marmoset; format: ADME, organism-based; details: callithrix, in vivo, iv, read-out: T1/2 el (converted); procedure, shortened: as §3
[28] = The maximum plasma concentration (100 mg/kg) administered orally in human; format: ADME, organism-based; parameters: route oral; details: po; procedure, shortened: as §2
[29] = Oral bioavailability (30 mg/kg) in dog; format: ADME, organism-based, Canis lupus familiaris; details: in vivo; procedure, shortened: as §3
[30] = The maximum time for retention (25 mg/kg) administered orally in monkey; format: ADME, organism-based; details: simiiformes, in vivo, po; procedure, shortened: as §1
[31] = Elimination rate constant of the compound(25 mg/kg) administered intravenously in rat; format: ADME, organism-based; details: in vivo, iv, read-out: T1/2 el (converted); procedure, shortened: as §3
[32] = Elimination rate constant of the compound(25 mg/kg) administered orally in marmoset; format: ADME, organism-based; details: callithrix, in vivo, po, read-out: T1/2 el (converted); procedure, shortened: as §3
[33] = The area under curve (12.5 mg/kg) administered intravenously in monkey; format: ADME, organism-based; details: simiiformes, in vivo, iv; procedure, shortened: as §3
[34] = Elimination rate constant of the compound(25 mg/kg) administered orally in monkey; format: ADME, organism-based; details: simiiformes, in vivo, po, read-out: T1/2 el (converted); procedure, shortened: as §3
[35] = The maximum time for retention (400 mg) administered orally in human; details: in vivo, po
[36] = Oral bioavailability (50 mg/kg) in rat; format: ADME, organism-based; details: in vivo; procedure, shortened: as §3
[37] = The maximum plasma concentration (12.5 mg/kg) administered intravenously in monkey; format: ADME, organism-based; parameters: dose 12.5 mg/kg, route intravenous; details: simiiformes, iv; procedure, shortened: as §3
[38] = The maximum time for retention (50 mg/kg) administered orally in rat; format: ADME, organism-based; details: in vivo, po; procedure, shortened: as §1
[39] = The maximum time for retention (25 mg/kg) administered intravenously in rat; format: ADME, organism-based; details: in vivo, iv; procedure, shortened: as §1
[40] = The maximum plasma concentration (50 mg/kg) administered orally in rat; format: ADME, organism-based; parameters: dose 50 mg/kg, route oral; details: po; procedure, shortened: as §3
[41] = Oral bioavailability (25 mg/kg) in monkey; format: ADME, organism-based; details: primates, in vivo; procedure, shortened: as §3
[42] = Elimination rate constant of the compound(15 mg/kg) administered intravenously in dog; format: ADME, organism-based, Canis lupus familiaris; details: in vivo, iv, read-out: T1/2 el (converted); procedure, shortened: as §3
[43] = Elimination rate constant of the compound(400 mg/kg) administered orally in human; format: ADME, organism-based; details: in vivo, po, read-out: T1/2 el (converted); procedure, shortened: as §2
[44] = The maximum plasma concentration (25 mg/kg) administered orally in monkey; format: ADME, organism-based; parameters: dose 25 mg/kg, route oral; details: simiiformes, po; procedure, shortened: as §3
[45] = Oral bioavailability (50 mg/kg) in fasted rat; format: ADME, organism-based; details: in vivo; procedure, shortened: as §3
[46] = The maximum plasma concentration (50 mg/kg) administered orally in fasted rat; format: ADME, organism-based; parameters: dose 50 mg/kg, route oral; details: po; procedure, shortened: as §3
[47] = The maximum plasma concentration (15 mg/kg) administered intravenously in dog; format: ADME, organism-based, Canis lupus familiaris; parameters: dose 15 mg/kg, route intravenous; details: iv; procedure, shortened: as §3
[48] = The area under curve (30 mg/kg) administered orally in dog; format: ADME, organism-based, Canis lupus familiaris; details: in vivo, po; procedure, shortened: as §3
[49] = The area under curve (100 mg/kg) administered orally in humans; format: ADME, organism-based; details: human, in vivo, po; procedure, shortened: as §2
Homo sapiens [50] = experiment: The maximum time for retention (800 mg) administered orally in human; details: in vivo, po
[51] = The maximum plasma concentration (30 mg/kg) administered orally in dog; format: ADME, organism-based, Canis lupus familiaris; parameters: dose 30 mg/kg, route oral; details: po; procedure, shortened: as §3
[52] = The area under curve (15 mg/kg) administered intravenously in dog; format: ADME, organism-based, Canis lupus familiaris; details: in vivo, iv; procedure, shortened: as §3
[53] = The area under curve (50 mg/kg) administered orally in fasted rat; format: ADME, organism-based; details: in vivo, po; procedure, shortened: as §3
[54] = Elimination rate constant of the compound(30 mg/kg) administered orally in dog; format: ADME, organism-based, Canis lupus familiaris; details: in vivo, po, read-out: T1/2 el (converted); procedure, shortened: as §3
[55] = The area under curve (25 mg/kg) administered orally in monkey; format: ADME, organism-based; details: simiiformes, in vivo, po; procedure, shortened: as §3
[56] = The maximum time for retention (100 mg) administered orally in human; details: in vivo, po
[57] = The area under curve (50 mg/kg) administered orally in rat; format: ADME, organism-based; details: in vivo, po; procedure, shortened: as §3

Cc1c(O)cccc1C(=O)N[C@@H](CSc1ccc2ccccc2c1)[C@H](O)Cc1ccccc1C(=O)NC(C)(C)C
EC50 (CCRF-CEM): 970 nM

Cc1c(O)cccc1C(=O)N[C@@H](Cc1ccccc1)[C@H](O)CN1C[C@H]2CCCC[C@H]2C[C@H]1C(=O)NC(C)(C)C
EC50 (CCRF-CEM): 33 nM
CC50 [1]: > 5000 nM

Cc1c(O)cccc1C(=O)N[C@@H](CSc1ccc2ccccc2c1)[C@H](O)CN1C[C@H]2CCCC[C@H]2C[C@H]1C(=O)NC(C)(C)C
Ki [2]: 98 nM
EC50 (CCRF-CEM): 100 nM

CS(=O)(=O)O.Cc1c(O)cccc1C(=O)N[C@@H](CSc1ccccc1)[C@H](O)CN1C[C@H]2CCCC[C@H]2C[C@H]1C(=O)NC(C)(C)C [NELFINAVIR MESYLATE]
Tmax [3]: 1 h
Cmax [4]: 1580 ng/mL
half-life [5]: 1.72 h
Tmax [6]: 3 h
Cmax [7]: 12700 ng/mL
Tmax [8]: 1.39 h
half-life [9]: 2.21 h
Tmax [10]: 4.8 min
AUC [11]: 6630 ng·h/mL
AUC [12]: 7010 ng·h/mL
bioavailability [13]: 10%
AUC (Homo sapiens [14]): 22200 ng·h/mL
Tmax [15]: 3 h
Cmax [16]: 439 ng/mL
AUC [17]: 2890 ng·h/mL
half-life [18]: 1.47 h
Cmax [19]: 840 ng/mL
half-life [20]: 1.07 h
Cmax (Homo sapiens [21]): 3163 ng/mL
Tmax [22]: 4.8 min
Cmax [23]: 5670 ng/mL
Tmax [24]: 4.8 min
T1/2 el [25]: 3.37 h
EC50 (CCRF-CEM): 14 nM
AUC [26]: 7560 ng·h/mL
half-life [27]: 1.23 h
Cmax [28]: 313 ng/mL
bioavailability [29]: 35%
Tmax [30]: 3 h
half-life [31]: 1.26 h
half-life [32]: 2.04 h
AUC [33]: 10400 ng·h/mL
half-life [34]: 3 h
Tmax [35]: 4 h
bioavailability [36]: 43%
Cmax [37]: 7990 ng/mL
Tmax [38]: 2.82 h
Tmax [39]: 3.6 min
Cmax [40]: 1340 ng/mL
bioavailability [41]: 9%
half-life [42]: 1.18 h
half-life [43]: 2.28 h
Cmax [44]: 1590 ng/mL
bioavailability [45]: 29%
Cmax [46]: 1470 ng/mL
Cmax [47]: 11900 ng/mL
AUC [48]: 13300 ng·h/mL
AUC [49]: 1250 ng·h/mL
T max (Homo sapiens [50]): 3.5 h
Cmax [51]: 1220 ng/mL
AUC [52]: 11200 ng·h/mL
AUC [53]: 4040 ng·h/mL
half-life [54]: 7.72 h
AUC [55]: 6290 ng·h/mL
Tmax [56]: 3 h
AUC [57]: 6090 ng·h/mL
